In ChEMBL document CHEMBL1129483, “Antitumor 2-(aminocarbonyl)-1,2-bis(methylsulfonyl)-1-(2-chloroethyl)- hydrazines” (1996) one finds T/C, Survivors and Change data, which are given here for seven compounds.

Values joined by “and” are separate entries in the source; they are usually repeats but may differ in a detail not shown here. Equal values may be shown once.

Holding throughout (assay type): functional
Assay [1] deals with Mus musculus. Kind of assay: Average survival time of treated /control mice*100 was determined at a daily dose of 5 mg/kg. The essentials:
(§1)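 L1210 leukemia cells kept by serial passage in culture. 10^5 cells given ip to CD2F1 mice. Drug in 100% DMSO given ip once daily for 6 days starting 24 h after implant. 5–10 mice per group, with vehicle-treated controls. %T/C is average survival time of treated mice over controls ×100. 60-day survivors (cures) are excluded from the calculation.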

Assay [2] deals with Mus musculus. Briefly: %60 day survivors were determined for the compound as the mouse […] at dose 50 mg/kg. The essentials:
(§2)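 L1210 leukemia cells kept by serial passage in culture. 10^5 cells given ip to CD2F1 mice. Drug in 100% DMSO, at most 0.025 mL, given ip once daily for 6 consecutive days starting 24 h after implant. 5–10 mice per group, with vehicle-treated tumor-bearing controls. Value is the percentage of mice alive and symptom-free 60 days after tumor implant.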

The subject of assay [3] is Mus musculus. Briefly: Average percent change in body weight from onset to termination of therapy at dose 25(mg/kg). The procedure, abridged:
(§3)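 CD2F1 mice implanted ip with 10^5 L1210 leukemia cells (kept by serial passage in culture and periodic ip passage in donor mice). Drug given ip in 100% DMSO, at most 0.025 mL, once daily for 6 consecutive days starting 24 h after implantation. Groups of 5–10 mice; vehicle-treated tumor-bearing controls. Body weight change is the average percent from onset to termination of therapy, used as a toxicity index.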

The subject of assay [4] is Mus musculus. Briefly: Average percent change in body weight from onset to termination of therapy at dose 15(mg/kg). The procedure, abridged:
as §3

The test system of assay [5] is Mus musculus. Briefly: %60 day survivors were determined for the compound as the mouse […] at dose 75 mg/kg. The essentials:
as §2

Assay [6] concerns Mus musculus. Kind of assay: Average survival time of treated /control mice*100 was determined at a daily dose of 25 mg/kg. The essentials: as §1
Assay [7] relates to Mus musculus. Briefly: %60 day survivors were determined for the compound as the mouse […] at dose 10 mg/kg. The procedure, abridged:
as §2

Assay [8] has as its system Mus musculus. Kind of assay: Average survival time of treated /control mice*100 was determined at a daily dose of 15 mg/kg. The essentials:
as §1

Assay [9] deals with Mus musculus. Briefly: Average percent change in body weight from onset to termination of therapy at dose 100(mg/kg). The essentials: as §3
The test system of assay [10] is Mus musculus. Kind of assay: Average survival time of treated /control mice*100 was determined at a daily dose of 20 mg/kg. The procedure, abridged: as §1
Assay [11] concerns Mus musculus. Briefly: Average percent change in body weight from onset to termination of therapy at dose 75(mg/kg). The procedure, abridged:
as §3

The test system of assay [12] is Mus musculus. Kind of assay: %60 day survivors were determined for the compound as the mouse […] at dose 25 mg/kg. The essentials:
as §2

For assay [13], the system named is Mus musculus. Briefly: Average percent change in body weight from onset to termination of therapy at dose 5(mg/kg). The essentials: as §3
Assay [14] concerns Mus musculus. Kind of assay: Average percent change in body weight from onset to termination of therapy at dose 50(mg/kg). The essentials:
as §3

Assay [15] concerns Mus musculus. Briefly: Average percent change in body weight from onset to termination of therapy at dose 10(mg/kg). The essentials:
as §3

The test system of assay [16] is Mus musculus. Briefly: Average survival time of treated /control mice*100 was determined at a daily dose of 10 mg/kg. The essentials:
as §1

Assay [17] has as its system Mus musculus. Briefly: Average percent change in body weight from onset to termination of therapy at dose 20(mg/kg). The essentials:
as §3

Assay [18] concerns Mus musculus. Briefly: %60 day survivors were determined for the compound as the mouse […] at dose 150 mg/kg. The procedure, abridged:
as §2

Assay [19] relates to Mus musculus. Briefly: Average percent change in body weight from onset to termination of therapy at dose 150(mg/kg). The essentials: as §3
Assay [20] has as its system Mus musculus. Kind of assay: %60 day survivors were determined for the compound as the mouse […] at dose 100 mg/kg. The procedure, abridged: as §2
Assay [21] has as its system Mus musculus. Briefly: Average survival time of treated /control mice*100 was determined at a daily dose of 150 mg/kg. The essentials: as §1
For assay [22], the system named is Mus musculus. Briefly: Average survival time of treated /control mice*100 was determined at a daily dose of 50 mg/kg. The essentials:
as §1

Assay [23] has as its system Mus musculus. Briefly: %60 day survivors were determined for the compound as the mouse […] at dose 20 mg/kg. The essentials: as §2
Assay [24] relates to Mus musculus. Kind of assay: %60 day survivors were determined for the compound as the mouse […] at dose 15 mg/kg. The essentials:
as §2

Assay [25] relates to Mus musculus. Kind of assay: Average survival time of treated /control mice*100 was determined at a daily dose of 100 mg/kg. The essentials:
as §1

The subject of assay [26] is Mus musculus. Briefly: Average survival time of treated /control mice*100 was determined at a daily dose of 75 mg/kg. The procedure, abridged:
as §1

The test system of assay [27] is Mus musculus. Kind of assay: %60 day survivors were determined for the compound as the mouse […] at dose 5 mg/kg. The essentials: as §2

A word on the T/C: it is the ratio of treated to control.

As for `CCOC(=O)C(C)NC(=O)N(N(CCCl)S(C)(=O)=O)S(C)(=O)=O` (centres undefined), the T/C in the assay with Mus musculus [1] was determined as 170%; in the assay on Mus musculus [6], 239%; in the assay on Mus musculus [8], 185%; in the assay with Mus musculus [10], 227%; with Mus musculus [16], 178%. Further, the Survivors with Mus musculus [2] came to 100%; in the assay on Mus musculus [5], 80%; in the assay on Mus musculus [7] it was 20%; in the assay with Mus musculus [12] it was 60%. The Change is -2.5% in the assay on Mus musculus [3]; -0.5% in the assay on Mus musculus [4]; -2.5% with Mus musculus [9]; -2.5% in the assay with Mus musculus [11]; -2% in the assay on Mus musculus [13]; -3.3% in the assay on Mus musculus [14]. For the same compound, the Change in the assay on Mus musculus [15] is -1.4%; in the assay on Mus musculus [17] it was -1.5%.

For `CCOC(=O)C(Cc1ccccc1)NC(=O)N(N(CCCl)S(C)(=O)=O)S(C)(=O)=O` (centres undefined), the T/C in the assay on Mus musculus [1] is 147%; with Mus musculus [6], 177%; in the assay on Mus musculus [8] it was 160%; in the assay on Mus musculus [10], 174%; with Mus musculus [21], 169%; in the assay on Mus musculus [22] it was 225%. This compound came in with a T/C with Mus musculus [16] of 165%. For the same compound, the Survivors with Mus musculus [18] is 20%; in the assay on Mus musculus [2] it was 60%; in the assay with Mus musculus [20], 100%. The Change with Mus musculus [3] was -0.9%; in the assay on Mus musculus [4], -1.9%; in the assay on Mus musculus [19], -5%; in the assay on Mus musculus [9] it was -2%; in the assay on Mus musculus [13] it was -2.5%; in the assay on Mus musculus [14], -2%. Besides, the results for the Change in the assay on Mus musculus [15] and in the assay on Mus musculus [17] were -0.5% and -1.9%, respectively.

On to `CS(=O)(=O)N(CCCl)N(C(=O)NCCCl)S(C)(=O)=O`, for which the Survivors with Mus musculus [23] came to 80%; in the assay with Mus musculus [24], 80%; in the assay with Mus musculus [7], 100%. The Change in the assay on Mus musculus [4] is -4%; in the assay with Mus musculus [15], -4.7%; with Mus musculus [17], -10.4%. Also, the T/C with Mus musculus [8] amounted to 216%; with Mus musculus [10], 239%.

As for `CS(=O)(=O)N(CCCl)N(C(=O)NCCCCl)S(C)(=O)=O`, the T/C in the assay on Mus musculus [1] is recorded as 111%; in the assay with Mus musculus [8] it was 192%; with Mus musculus [16] it was 187%. Also, the Survivors in the assay on Mus musculus [24] was 20%. Also, the Change with Mus musculus [4] was -8.8%; in the assay on Mus musculus [13] it was -2.8%; in the assay with Mus musculus [15], -5.6%.

As for `CCOC(=O)CNC(=O)N(N(CCCl)S(C)(=O)=O)S(C)(=O)=O`, the Survivors came to 20% with Mus musculus [23]; 80% in the assay on Mus musculus [2]; 60% with Mus musculus [5]; 20% with Mus musculus [7]; 100% in the assay with Mus musculus [12]. Besides, the T/C in the assay on Mus musculus [1] was 151%; with Mus musculus [25] it was 115%; in the assay with Mus musculus [26], 119%; in the assay with Mus musculus [8] it was 202%; in the assay on Mus musculus [10] (20 mg/kg), 191% and 138%; in the assay with Mus musculus [16], 202%. Also, the Change in the assay with Mus musculus [3] was -0.5%; with Mus musculus [4], -0.5%; in the assay with Mus musculus [9], -4%; in the assay with Mus musculus [11], -1.5%; in the assay on Mus musculus [13], -1.5%; in the assay with Mus musculus [14], -2.5%. For the same compound, the Change is -1.4% with Mus musculus [15] and -3.7% in the assay with Mus musculus [17].

On to `C=CCNC(=O)N(N(CCCl)S(C)(=O)=O)S(C)(=O)=O`, for which the figures for the T/C with Mus musculus [1] and in the assay with Mus musculus [16] were 184% and 394%, respectively. Also, the Survivors was determined as 100% in the assay with Mus musculus [24], 40% in the assay with Mus musculus [7] and 20% with Mus musculus [27]. For the same compound, the Change was -2.9% in the assay with Mus musculus [4], -1.6% with Mus musculus [13] and -2.1% in the assay on Mus musculus [15].

In the assay on Mus musculus [1], `CNC(=O)N(N(CCCl)S(C)(=O)=O)S(C)(=O)=O` [LAROMUSTINE] yielded a T/C of 234%. Moreover, the figures for the Survivors with Mus musculus [24], in the assay with Mus musculus [7] and with Mus musculus [27] were 100%, 100% and 40%, respectively. The Change in the assay with Mus musculus [4] was -2.1%; in the assay with Mus musculus [13] it was 9.9%; with Mus musculus [15] it was -5.6%.
